Active and inactive are the calls of the source.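 Rule for the calls, unless noted: active = compounds giving at least 50% inhibition in the cell-based MKP-3 phosphatase rescue imaging test; inactive = the rest.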
Tests used:
[1] = inhibitors of TNFa-induced NFkB p65 translocation, primary screen, imaging, HUVEC, MLSMR starter and 10KST1 sets (AID 438;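 active = inhibition above 20% together with a positive visual image hit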;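 note: compound added about 3h40 before a 20 min TNFalpha stimulation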;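 for inhibition: signal is the nuclear over cytoplasmic p65 intensity ratio per well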); details: HUVEC TNFa-induced p65 nuclear translocation; cell count: measured here: nuclei count (cytotoxicity indicator), at 2.08 µM; inhibition: at 2 µM, stronger effect = higher value, 0% TNFa-plus-vehicle, 100% no-TNFa wells
[2] = endothelial E-selectin expression blockers – imaging, HUVEC, immunofluorescence, MLSMR starter and 10KST1 sets, primary screen (AID 487;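 active = visually confirmed hit in the image check and inhibition above 20%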;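 for inhibition: signal is fraction of cell area covered by stained E-selectin grains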;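 for nuclei count: 100% = median nuclei count of all wells on the same plate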); details: HUVEC TNFalpha-induced E-selectin immunofluorescence imaging, at 2 µM; inhibition: stronger effect = higher value; nuclei count: measured here: cell number, toxicity
[3] = Primary imaging screen for DUSP6 inhibitors that restore phospho-Erk in transfected HeLa cells, chemical complementation (AID 609); details: HeLa MKP-3 transfected, phospho-Erk imaging KS statistic, at 10 µM, cells stimulated with TPA for 15 min;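 for inhibition: phospho-Erk level distribution per well compared with pooled transfected vehicle control wells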
[4] = target: Dual specificity protein phosphatase 6 (Homo sapiens) (UniProt Q16828); assay: as above; details: HeLa MKP-3 transfected, phospho-Erk imaging KS statistic; at 10 µM; stronger effect = higher value; cells stimulated with TPA for 15 min
[5] = target: Voltage-gated potassium channel subunit beta-2 (Rattus norvegicus) (UniProt P62483); assay: inhibitors of rat Kvbeta2 reductase activity – biochemical, NADPH fluorescence, primary screen (AID 622;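 active = fluorescence slope higher than the sample average by over 3 SD, cut at about -0.22 in these data, passing the limit was not always enough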;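 note: slope of raw intensity against log time taken from 70 to 1610 s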); details: recombinant KvBeta, 4-cyanobenzaldehyde reduction, at 10 µM, stronger effect = higher value
[6] = target: Voltage-gated potassium channel subunit beta-2 (Rattus norvegicus) (UniProt P62483); assay: enhancers of rat Kvbeta2 NADPH turnover – biochemical, NADPH fluorescence, primary screen (AID 623;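 active = NADPH fluorescence slope more negative than the mean of all samples by about 3 SD, 99.7% confidence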;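 note: fluorescence intensity change per second fitted from 20 to 320 s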); details: Recombinant KvBeta, NADPH fluorescence decrease slope, 10 min; at 10 µM; stronger effect = lower value
[7] = target: Alpha-2C adrenergic receptor (Homo sapiens) (UniProt P18825); assay: compounds altering alpha2C-coupled GIRK flux – cell-based, HEK293 alpha2C/GIRK1/2, thallium flux, primary screen (AID 624;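 active = fluorescence slope after compound addition differing from the mean of all screened samples at 99.7% confidence, in either direction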;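 note: slope of fluorescence ratio to pre-addition baseline per second over 15 to 24 s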); details: thallium flux BTC fluorescence, at 10 µM, actives lie on both sides
[8] = inhibitors of larval lipid processing in zebrafish, primary screen, whole organism, PED6 fluorescence, gall bladder and intestine (AID 686;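 active = a full or partial loss of lipid-probe fluorescence in the fish gall bladder, intestine or both, judged by eye; inactive = no fluorescence loss, or compound toxic to the fish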;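 note: larvae 5 to 7 days old with five fish per well; signal comes from phospholipase A2 cleavage of quenched PED6 carried via bile; overnight exposure to compound and PED6 before scoring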); details: Zebrafish larvae PED6 lipid processing, fluorescence scoring; screened at 20 µM (by protocol)
Outline: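 system = live zebrafish larvae aged 5-7 days, whole organism | probe or stimulus = ingested quenched lipid PED6 at 100 nM | doses = 20 µM single dose | timing = overnight exposure | detection = fluorescence microscopy with visual scoring of gall bladder and intestine | read-out = visual per-well fluorescence inhibition score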

[9] = loss of swimming-algae plug formation – whole organism, Chlamydomonas reinhardtii, WT vs cilia-less mutant, absorbance, 96-well, primary screen (AID 463189;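 active = inhibition at or above 50% relative to wild type and mutant plate controls; inactive = inhibition below 50%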;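 note: 0% = wild type cc124 cells in DMSO and 100% = ciliumless bld1 mutant cells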); details: Chlamydomonas reinhardtii gravitaxis, OD600 absorbance, 2 days; at 10 µM; stronger effect = higher value
[10] = measured here: cell density z-score
[11] = measured here: nuclear c-Myc green intensity z-score
[12] = measured here: nuclear pErk red intensity z-score, stronger effect = higher value

Dual specificity protein phosphatase 6 (Homo sapiens), sequence (Q16828 whole entry, looked up): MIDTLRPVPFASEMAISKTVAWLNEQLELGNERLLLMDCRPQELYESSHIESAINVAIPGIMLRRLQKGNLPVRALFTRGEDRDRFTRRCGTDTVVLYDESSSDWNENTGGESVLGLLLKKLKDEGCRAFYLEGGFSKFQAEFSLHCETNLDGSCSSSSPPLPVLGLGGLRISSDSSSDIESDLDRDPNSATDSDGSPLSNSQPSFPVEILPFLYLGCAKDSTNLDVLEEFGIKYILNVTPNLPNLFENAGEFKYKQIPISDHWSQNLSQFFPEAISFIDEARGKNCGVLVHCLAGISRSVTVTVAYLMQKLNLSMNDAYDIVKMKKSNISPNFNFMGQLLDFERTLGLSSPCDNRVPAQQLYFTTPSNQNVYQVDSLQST
Voltage-gated potassium channel subunit beta-2 (Rattus norvegicus), sequence (P62483 whole entry, looked up): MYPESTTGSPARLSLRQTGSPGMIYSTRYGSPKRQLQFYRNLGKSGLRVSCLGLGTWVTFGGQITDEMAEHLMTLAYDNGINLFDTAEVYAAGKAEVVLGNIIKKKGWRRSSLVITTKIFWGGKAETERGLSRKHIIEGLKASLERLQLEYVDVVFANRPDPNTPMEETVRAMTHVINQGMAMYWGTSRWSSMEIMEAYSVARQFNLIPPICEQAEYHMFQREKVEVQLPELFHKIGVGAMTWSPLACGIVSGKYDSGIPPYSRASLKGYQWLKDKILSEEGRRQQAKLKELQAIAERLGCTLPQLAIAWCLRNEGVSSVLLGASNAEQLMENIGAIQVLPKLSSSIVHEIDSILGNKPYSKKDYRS
Alpha-2C adrenergic receptor (Homo sapiens), sequence (P18825 whole entry, looked up): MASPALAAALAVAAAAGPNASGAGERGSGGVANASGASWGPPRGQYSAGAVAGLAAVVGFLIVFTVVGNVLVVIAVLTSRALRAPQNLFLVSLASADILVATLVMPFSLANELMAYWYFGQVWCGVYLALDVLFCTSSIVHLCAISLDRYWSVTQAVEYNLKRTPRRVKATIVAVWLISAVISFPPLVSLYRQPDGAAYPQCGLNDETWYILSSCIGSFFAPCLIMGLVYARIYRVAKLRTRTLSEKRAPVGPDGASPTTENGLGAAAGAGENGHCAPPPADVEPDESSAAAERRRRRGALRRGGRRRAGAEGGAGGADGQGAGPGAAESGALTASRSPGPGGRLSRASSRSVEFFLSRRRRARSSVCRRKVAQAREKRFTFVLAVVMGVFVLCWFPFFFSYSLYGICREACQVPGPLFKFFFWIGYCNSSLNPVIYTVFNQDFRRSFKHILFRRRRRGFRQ

SMILES | cell count [1] | inhibition [1] | inhibition [2] | nuclei count [2] [%] | z-score [3, 10] | z-score [3, 11] | z-score [3, 12] | inhibition [4] | fluorescence slope [5] | NADPH fluorescence slope [6] | slope [7] | outcome [8] | inhibition [9]
c1ccc(N2CCN(c3nc(-c4ccccn4)nc4ccccc34)CC2)cc1 | 493 | -5.1% (inactive) | 22.4% (inactive) | 86.2 | -1.22 | 1.7 | 1.08 | -5.26% (inactive) | -0.413 (inactive) | -7.9e-05 (inactive) | 0.0043 (inactive) | inactive | 106% (active)
CN1CCN(C(=O)CSc2nc(-c3cccs3)ccc2C#N)CC1 | 625 | -11.3% (inactive) | 21.9% (inactive) | 138 | -0.668 | -0.886 | -0.831 | 6.04% (inactive) | -0.299 (inactive) | -1.3e-05 (inactive) | 0.00609 (inactive) | inactive | 21.2% (inactive)
COc1ccccc1C(=O)N1CCCC1(C#N)c1ccccc1 (centres undefined) | 653 | 1.8% (inactive) | -44.9% (inactive) | 121 | -0.569 | -0.677 | -0.674 | -6.48% (inactive) | -0.475 (inactive) | -0.000294 (inactive) | 0.00555 (inactive) | inactive | 13% (inactive)
CC(=O)Oc1ccccc1C1OCCN1C(C)=O (centres undefined) | 619 | -6.5% (inactive) | -38.8% (inactive) | 170 | -0.208 | -0.565 | 1.43 | -2.69% (inactive) | -0.375 (inactive) | -2.3e-05 (inactive) | 0.00518 (inactive) | inactive | -5.26% (inactive)
CC1(C)Cc2c(sc3nc4n(c(=O)c23)CCC4)CO1 | 700 | -9.4% (inactive) | 43.7% (inactive) | 159 | -1.3 | 1.46 | 1.2 | 2.71% (inactive) | -0.377 (inactive) | -6e-05 (inactive) | 0.00549 (inactive) | inactive | -8.7% (inactive)
C/C(CC1(O)C(=O)N(Cc2ccccc2)c2ccccc21)=N\O (centres undefined) | 645 | -11.4% (inactive) | -28.2% (inactive) | 182 | -1.05 | -1.05 | 1.51 | -7.79% (inactive) | -0.464 (inactive) | -0.000206 (inactive) | 0.0275 (active) | inactive | -6.97% (inactive)
CCc1c(C(=O)O)[nH]c2ccc(Br)cc12 | 581 | -1.8% (inactive) | -21.7% (inactive) | 171 | -0.258 | -0.825 | 2.03 | -7.01% (inactive) | -0.367 (inactive) | -5.4e-05 (inactive) | 0.00495 (inactive) | inactive | -2.83% (inactive)
CC(C)Cn1cnc2c(c1=O)c1nc3ccccc3nc1n2Cc1ccc2c(c1)OCO2 | 361 | -3.7% (inactive) | -15.2% (inactive) | 149 | 0.279 | -0.729 | -0.248 | 9.42% (inactive) | -0.393 (inactive) | -0.000121 (inactive) | 0.00801 (inactive) | inactive | 1.23% (inactive)
CSc1nc(N2CCCC2)c2c(c1C#N)CC(C)(C)OC2 | 568 | -4.5% (inactive) | -28.5% (inactive) | 171 | 0.89 | -1.74 | 0.374 | 5.65% (inactive) | -0.314 (inactive) | 8.2e-06 (inactive) | 0.00565 (inactive) | inactive | 10.3% (inactive)
N#CC(C(=O)NC1CC1)c1nc2ccccc2nc1N1CCN(C/C=C/c2ccccc2)CC1 (centres undefined) | 507 | -4.6% (inactive) | -99.8% (inactive) | 164 | -0.376 | 0.378 | 1.69 | 2.46% (inactive) | -0.304 (inactive) | -1.2e-05 (inactive) | -0.000245 (inactive) | inactive | 26.9% (inactive)
COC(=O)c1nn2c(C(F)(F)F)cc(-c3ccc(Br)o3)nc2c1Br | 510 | -7.1% (inactive) | 1.9% (inactive) | 120 | -1.65 | -0.461 | 2.56 | -2.07% (inactive) | -0.442 (inactive) | -6.2e-05 (inactive) | 0.00401 (inactive) | inactive | 8.6% (inactive)
Cc1nc2c(c(=O)n1CC1CCCO1)c1nc3ccccc3nc1n2Cc1ccc2c(c1)OCO2 (centres undefined) | 281 | -7.1% (inactive) | -128% (inactive) | 80.3 | 2.15 | -0.362 | -1.56 | -0.584% (inactive) | -0.42 (inactive) | -0.000106 (inactive) | 0.00645 (inactive) | inactive | 9.64% (inactive)
c1coc(-c2nnc3sc(-c4cccs4)nn23)c1 | 471 | 2.8% (inactive) | -41.9% (inactive) | 132 | -1.75 | 0.838 | 2.17 | -13.3% (inactive) | -0.459 (inactive) | 9.9e-06 (inactive) | 0.00352 (inactive) | active; weak signal in gallbladder and intestine | 3.53% (inactive)
